Data on three compounds can be found in ChEMBL document CHEMBL1148894, “Triterpene saponins from the roots of Clematis chinensis” (J Nat Prod, 2004).

Each structure is given as a SMILES string. pIC50: −log10 of the molar value. Calls of active or inactive are those of the source. The calls are words filed in the database; no cut-off is given here.

One assay concerns PC-3. Nature of the assay: Cytotoxicity against human PC3 cells. Type of assay: functional. As to conditions: read-out: LC50 (the source's name).
Another assay has as its system NCI-H460. Nature of the assay: Cytotoxicity against human NCI-H460 cells. The assay is classed as functional. The following applies: read-out: LC50 (the source's name).
The subject of the next assay is SF-295. The experiment in a line: Cytotoxicity against human SF295 cells. The following applies: read-out: LC50 (the source's name). Type of assay: functional.
Assay [1] in a line: Cytotoxicity against human BSY1 cells. Type of assay: functional. The following applies: BSY-1, read-out: LC50 (the source's name).
The test system of a further assay is OVCAR-8. Nature of the assay: Cytotoxicity against human OVCAR8 cells. Type of assay: functional. The following applies: read-out: LC50 (the source's name).
A further assay concerns OVCAR-3. Nature of the assay: Cytotoxicity against human OVCAR-3 cells. The assay is classed as functional. The following applies: read-out: LC50 (the source's name).
The test system of a further assay is U-251. Nature of the assay: Cytotoxicity against human U251 cells. The assay is classed as functional. The following applies: read-out: LC50 (the source's name).
The subject of another assay is MKN-28. Nature of the assay: Cytotoxicity against human MKN28 cells. Type of assay: functional. As to conditions: read-out: LC50 (the source's name).
The test system of assay [2] is HL-60. The experiment in a line: Cytotoxicity against human HL60 cells after 72 hrs by MTT assay. Type of assay: functional, cell-based. The following applies: HL-60, 72 h. The gist of the method: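 HL-60 cells (JCRB 0085) grown in RPMI 1640 with heat-inactivated 10% FBS, L-glutamine, penicillin and streptomycin. Seeded at 4 × 10^4 cells/mL, preincubated 24 h at 37 °C in 5% CO2. Samples added in EtOH-H2O (1:1) to final 0.1-50 µg/mL, with vehicle controls, then incubated 72 h. MTT added for 4 h, formazan dissolved in DMSO, A550 read. Done in triplicate; IC50 is the 50% drop in viable cells.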

Assay [3] concerns HL-60. Nature of the assay: Cytotoxicity against human HL60 cells at 20 uM after 72 hrs by MTT assay. Type of assay: functional, cell-based.

As to `C[C@@H]1O[C@@H](OC[C@H]2O[C@@H](O[C@H]3[C@H](O)[C@@H](O)[C@H](O[C@@H]4CO[C@@H](O[C@@H]5[C@@H](O)[C@H](C)O[C@@H](O[C@H]6[C@H](O[C@H]7CC[C@]8(C)[C@H]9CC=C%10[C@@H]%11CC(C)(C)CC[C@]%11(C(=O)O)CC[C@@]%10(C)[C@]9(C)CC[C@H]8C7(C)C)OC[C@H](O)[C@@H]6O)[C@@H]5O)[C@H](O)[C@@H]4O)O[C@@H]3CO)[C@H](O)[C@@H](O)[C@@H]2O)[C@H](O)[C@H](O)[C@H]1O`, the CC50 turned out to be 6 µM with PC-3; 40 µM in the assay on NCI-H460; 6 µM with SF-295; 5.9 µM in [1]; 71 µM in the assay with OVCAR-8; 47 µM in the assay on OVCAR-3. For the same compound, the CC50 in the assay on U-251 came to 6.3 µM; in the assay on MKN-28 it was 30 µM. Further, the pIC50 with HL-60 [2] was 5.55.
Take `C[C@@H]1O[C@@H](OC[C@H]2O[C@@H](O[C@H]3[C@H](O)[C@@H](O)[C@H](O[C@@H]4CO[C@@H](O[C@@H]5[C@@H](O)[C@H](C)O[C@@H](O[C@H]6[C@H](O[C@H]7CC[C@]8(C)[C@H]9CC=C%10[C@@H]%11CC(C)(C)CC[C@]%11(C(=O)O[C@@H]%11O[C@H](CO[C@@H]%12O[C@H](CO)[C@@H](O[C@@H]%13O[C@@H](C)[C@H](O)[C@@H](O)[C@H]%13O)[C@H](O)[C@H]%12O)[C@@H](O)[C@H](O)[C@H]%11O)CC[C@@]%10(C)[C@]9(C)CC[C@H]8C7(C)C)OC[C@H](O)[C@@H]6O)[C@@H]5O)[C@H](O)[C@@H]4O)O[C@@H]3CO)[C@H](O)[C@@H](O)[C@@H]2O)[C@H](O)[C@H](O)[C@H]1O`: the result in the assay on HL-60 [3] was inactive.
On to `C[C@@H]1O[C@@H](O[C@H]2[C@H](O[C@H]3CC[C@]4(C)[C@H]5CC=C6[C@@H]7CC(C)(C)CC[C@]7(C(=O)O)CC[C@@]6(C)[C@]5(C)CC[C@H]4C3(C)C)OC[C@H](O)[C@@H]2O)[C@H](O)[C@H](O[C@@H]2OC[C@@H](O)[C@@H](O)[C@H]2O)[C@H]1O`, for which, in the assay with HL-60 [2], the pIC50 is 5.64.
